From ChEMBL document CHEMBL4177624, “Rationally designed hecogenin thiosemicarbazone analogs as novel MEK inhibitors for the control of breast malignancies” (Bioorg Med Chem, 2017)

Experiments:
Assay type in all cases: functional, cell-based
BT-474 = experiment: Antiproliferative activity against human BT474 cells after 72 hrs by MTT assay; settings: BT-474, 72 h
Method in brief: (§1)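 Six human breast carcinoma lines of differing molecular and phenotypic character were each exposed to a range of concentrations for 72 h. Proliferation was read by MTT. Results are given as mean percent viability, with IC₅₀ ± SEM calculated per cell line.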

SK-BR-3 = experiment: Antiproliferative activity against human SKBR3 cells after 72 hrs by MTT assay; settings: SK-BR-3, 72 h; method in brief: as §1
MCF7 = experiment: Antiproliferative activity against human MCF7 cells after 72 hrs by MTT assay; settings: MCF7, 72 h; method in brief: as §1
T47D = experiment: Antiproliferative activity against human T47D cells after 72 hrs by MTT assay; method in brief: as §1
MDA-MB-468 = experiment: Antiproliferative activity against human MDA-MB-468 cells after 72 hrs by MTT assay; settings: MDA-MB-468, 72 h; method in brief: as §1
MDA-MB-231 = experiment: Antiproliferative activity against human MDA-MB-231 cells after 72 hrs by MTT assay; settings: MDA-MB-231, 72 h
Method in brief: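 MDA-MB-231 triple-negative breast cancer cells were exposed to a range of concentrations for 72 h. Proliferation was read by MTT. Results are given as mean percent viability versus concentration, with IC₅₀ ± SEM calculated from the curve.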

Q: `Cc1ccc(NC(=S)N/N=C2\C[C@H]3[C@@H](CC[C@H]4C[C@@H](O)CC[C@@]43C)[C@@H]3C[C@@H]4O[C@]5(CC[C@@H](C)CO5)[C@@H](C)[C@@H]4[C@@]23C)c(C)c1` was tested. Which IC50 (BT-474) did it give?
A: 3.7 µM

Q: And the IC50 (SK-BR-3)?
A: 4.2 µM

Q: What about the IC50 (MCF7) of the same compound?
A: 3 µM

Q: And the IC50 (T47D)?
A: 5.2 µM

Q: What about the IC50 (MDA-MB-468) of the same compound?
A: 3.8 µM

Q: What about the IC50 (MDA-MB-231) of the same compound?
A: 2.7 µM

Q: Which IC50 (BT-474) does the source give for `C[C@@H]1CC[C@@]2(OC1)O[C@H]1C[C@H]3[C@@H]4CC[C@H]5C[C@@H](O)CC[C@]5(C)[C@H]4C/C(=N\NC(=S)Nc4ccccc4[N+](=O)[O-])[C@]3(C)[C@H]1[C@@H]2C` here?
A: 6.9 µM

Q: What about the IC50 (SK-BR-3) of the same compound?
A: 5.5 µM

Q: And the IC50 (MCF7)?
A: 5 µM

Q: What about the IC50 (T47D) of the same compound?
A: 9 µM

Q: What about the IC50 (MDA-MB-468) of the same compound?
A: 6.1 µM

Q: What about the IC50 (MDA-MB-231) of the same compound?
A: 4.3 µM

Q: `COc1ccccc1C(=O)O[C@H]1CC[C@@]2(C)[C@@H](CC[C@@H]3[C@@H]2CC(=O)[C@]2(C)[C@@H]4[C@H](C[C@@H]32)O[C@]2(CC[C@@H](C)CO2)[C@H]4C)C1` was tested. Which IC50 (BT-474) did it give?
A: > 40 µM

Q: What about the IC50 (SK-BR-3) of the same compound?
A: > 40 µM

Q: And the IC50 (MCF7)?
A: > 40 µM

Q: What about the IC50 (T47D) of the same compound?
A: > 40 µM

Q: And the IC50 (MDA-MB-468)?
A: > 40 µM

Q: What about the IC50 (MDA-MB-231) of the same compound?
A: > 40 µM

Q: With `C[C@@H]1CC[C@@]2(OC1)O[C@H]1C[C@H]3[C@@H]4CC[C@H]5C[C@@H](OC(=O)c6ccc(C#N)cc6)CC[C@]5(C)[C@H]4CC(=O)[C@]3(C)[C@H]1[C@@H]2C` as the compound, how does the IC50 (BT-474) read?
A: 35 µM

Q: And the IC50 (SK-BR-3)?
A: 34.7 µM

Q: And the IC50 (MCF7)?
A: 33.2 µM

Q: And the IC50 (T47D)?
A: > 40 µM

Q: What about the IC50 (MDA-MB-468) of the same compound?
A: 32.6 µM

Q: What about the IC50 (MDA-MB-231) of the same compound?
A: 25.7 µM

Q: What does the source list for `C[C@@H]1CC[C@@]2(OC1)O[C@H]1C[C@H]3[C@@H]4CC[C@H]5C[C@@H](O)CC[C@]5(C)[C@H]4C/C(=N\NC(=S)Nc4ccc5c(c4)OCO5)[C@]3(C)[C@H]1[C@@H]2C`?
A: IC50 (BT-474): 7.5 µM; IC50 (SK-BR-3): 6.2 µM; IC50 (MCF7): 5.3 µM; IC50 (T47D): 7.8 µM; IC50 (MDA-MB-468): 5.9 µM; IC50 (MDA-MB-231): 5.5 µM

Q: Which IC50 (BT-474) does the source give for `C[C@@H]1CC[C@@]2(OC1)O[C@H]1C[C@H]3[C@@H]4CC[C@H]5C[C@@H](O)CC[C@]5(C)[C@H]4C/C(=N\NC(=S)Nc4ccccc4C(F)(F)F)[C@]3(C)[C@H]1[C@@H]2C` here?
A: 3.1 µM

Q: What about the IC50 (SK-BR-3) of the same compound?
A: 2.1 µM

Q: And the IC50 (MCF7)?
A: 2.2 µM

Q: And the IC50 (T47D)?
A: 2.4 µM

Q: What about the IC50 (MDA-MB-468) of the same compound?
A: 2.7 µM

Q: And the IC50 (MDA-MB-231)?
A: 2.1 µM

Q: For `C[C@@H]1CC[C@@]2(OC1)O[C@H]1C[C@H]3[C@@H]4CC[C@H]5C[C@@H](O)CC[C@]5(C)[C@H]4C/C(=N\NC(=S)Nc4ccc(C(F)(F)F)cc4)[C@]3(C)[C@H]1[C@@H]2C`, which IC50 (BT-474) is on record?
A: 4.4 µM

Q: What about the IC50 (SK-BR-3) of the same compound?
A: 4 µM

Q: And the IC50 (MCF7)?
A: 3.7 µM

Q: And the IC50 (T47D)?
A: 3.8 µM

Q: What about the IC50 (MDA-MB-468) of the same compound?
A: 3.9 µM

Q: What about the IC50 (MDA-MB-231) of the same compound?
A: 3.2 µM

Q: How did the IC50 (BT-474) turn out when `C[C@@H]1CC[C@@]2(OC1)O[C@H]1C[C@H]3[C@@H]4CC[C@H]5C[C@@H](O)CC[C@]5(C)[C@H]4C/C(=N\NC(=O)Nc4ccccc4)[C@]3(C)[C@H]1[C@@H]2C` was run?
A: 11.9 µM

Q: What about the IC50 (SK-BR-3) of the same compound?
A: 12 µM

Q: And the IC50 (MCF7)?
A: 10.4 µM

Q: What about the IC50 (T47D) of the same compound?
A: 13.5 µM

Q: And the IC50 (MDA-MB-468)?
A: 11.9 µM

Q: And the IC50 (MDA-MB-231)?
A: 9.2 µM
